Test results taken from ChEMBL document CHEMBL3612041, “Combating highly resistant emerging pathogen Mycobacterium abscessus and Mycobacterium tuberculosis with novel salicylanilide esters and carbamates” (Eur J Med Chem, 2015).
Converted amounts (≈) assume the structure as drawn.

What was measured:
[1] = system: Mycobacterium tuberculosis; assay: Antimycobacterial activity against multidrug-resistance Mycobacterium tuberculosis A8 after 28 days by serial dilution method; assay type: functional; settings: for MIC: Mycobacterium tuberculosis, A8, 672 h
Summary of the method: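 Serial dilution in in-house Sula semisynthetic medium, pH 6.5. Compounds added as DMSO solutions at 10 doses, final 0.05–100 µg/mL. Incubation at 37 °C, 7 days for M. abscessus and 28 days for M. tuberculosis strains. MIC taken as the lowest concentration giving visible growth inhibition, confirmed by CFU on drug-free Löwenstein-Jensen medium after further equal incubation. Repeated at least twice.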

[2] = system: Mycobacterium tuberculosis; assay: Antimycobacterial activity against INH/RIF/rifabutine/streptomycin-resistance Mycobacterium tuberculosis 9449/2006 after 14 days by microbroth dilution method; assay type: functional; settings: 9449/2006, 336 h
Summary of the method: (§1)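 Micromethod MIC in Sula semisynthetic medium, pH 6.5. Incubation at 37 °C, read at 14 and 21 days. MIC taken as the lowest concentration giving complete inhibition of mycobacterial growth.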

[3] = system: Mycobacterium tuberculosis; assay: Antimycobacterial activity against INH/RIF/rifabutine/streptomycin-resistance Mycobacterium tuberculosis 9449/2006 after 21 days by microbroth dilution method; assay type: functional; settings: 9449/2006, 504 h; summary of the method: as §1
[4] = system: Mycobacterium tuberculosis; assay: Antimycobacterial activity against INH/RIF/rifabutine/streptomycin/ethambutol/ofloxacin/gentamicin/amikacin-resistance Mycobacterium tuberculosis Praha 131 after 14 days by microbroth dilution method; assay type: functional; settings: Praha 131, 336 h; summary of the method: as §1
[5] = system: Mycobacterium tuberculosis; assay: Antimycobacterial activity against INH/RIF/rifabutine/streptomycin/ethambutol/ofloxacin/gentamicin/amikacin-resistance Mycobacterium tuberculosis Praha 131 after 21 days by microbroth dilution method; assay type: functional; settings: Praha 131, 504 h; summary of the method: as §1
[6] = Selectivity index, ratio of IC50 for human MONO-MAC-6 cells to MIC for multidrug-resistance Mycobacterium tuberculosis A8; assay type: toxicity; settings: read-out: Selectivity Index
[7] = Selectivity index, ratio of IC50 for human MONO-MAC-6 cells to MIC for INH/RIF/rifabutine/streptomycin-resistance Mycobacterium tuberculosis 9449/2006 after 21 days; assay type: toxicity; settings: read-out: Selectivity Index
[8] = Selectivity index, ratio of IC50 for human MONO-MAC-6 cells to MIC for INH/RIF/rifabutine/streptomycin/ethambutol/ofloxacin/gentamicin/amikacin-resistance Mycobacterium tuberculosis Praha 131 after 21 days; assay type: toxicity; settings: read-out: Selectivity Index

SMILES | Activity [1] [CFU] | MIC [1] [µM] | MIC [2] [µM] | MIC [3] [µM] | MIC [4] [µM] | MIC [5] [µM] | selectivity ratio [6] | selectivity ratio at 504 h [7] | selectivity ratio at 504 h [8]
O=C(Nc1ccc(C(F)(F)F)cc1)c1cc(Cl)ccc1O | 0 | 1.6 (≈ 0.505 µg/mL) |  |  |  |  |  |  | 
O=C(NCCCl)Oc1ccc(Cl)cc1C(=O)Nc1ccc(C(F)(F)F)cc1 | 0 | 1.2 (≈ 0.505 µg/mL) | 0.5 (≈ 0.211 µg/mL) | 1 (≈ 0.421 µg/mL) | 1 (≈ 0.421 µg/mL) | 2 (≈ 0.842 µg/mL) | 6.3 | 7.6 | 3.8
O=C(NCCCCl)Oc1ccc(Br)cc1C(=O)Nc1ccc(Cl)c(Cl)c1 | 2 | 1 (≈ 0.481 µg/mL) | 1 (≈ 0.481 µg/mL) | 2 (≈ 0.961 µg/mL) | 1 (≈ 0.481 µg/mL) | 1 (≈ 0.481 µg/mL) | 9.5 | 4.8 | 9.5
O=C(Oc1ccc(Cl)cc1C(=O)Nc1ccc(Cl)c(Cl)c1)c1cnccn1 |  |  |  | 0.25 (≈ 0.106 µg/mL) |  | 0.125 (≈ 0.0528 µg/mL) |  |  | 
O=C(NCCCCl)Oc1ccc(Br)cc1C(=O)Nc1ccc(C(=O)c2ccccc2)cc1 | 1 | 1.9 (≈ 0.98 µg/mL) |  |  |  |  | 6.6 |  | 
O=C(Oc1ccc(Br)cc1C(=O)Nc1ccc(C(F)(F)F)cc1)c1cnccn1 |  |  |  | 0.5 (≈ 0.233 µg/mL) |  | 0.5 (≈ 0.233 µg/mL) |  |  | 
O=C(Nc1ccc(Cl)c(Cl)c1)c1cc(Br)ccc1O | 0 | 2.8 (≈ 1.01 µg/mL) |  |  |  |  | 1.3 |  | 
O=C(Oc1ccc(Br)cc1C(=O)Nc1ccc(C(F)(F)F)cc1)c1cnc(Cl)cn1 | 22 | 2 (≈ 1 µg/mL) | 1 (≈ 0.501 µg/mL) | 2 (≈ 1 µg/mL) | 2 (≈ 1 µg/mL) | 2 (≈ 1 µg/mL) | 0.6 | 0.6 | 0.6
O=C(Oc1ccc(Cl)cc1C(=O)Nc1ccc(C(F)(F)F)cc1)c1cnc(Cl)cn1 | 1 | 1.1 (≈ 0.502 µg/mL) | 1 (≈ 0.456 µg/mL) | 2 (≈ 0.912 µg/mL) | 1 (≈ 0.456 µg/mL) | 1 (≈ 0.456 µg/mL) | 1 | 0.6 | 1.1
O=C(NCCCCl)Oc1ccc(Cl)cc1C(=O)Nc1ccc(C(F)(F)F)cc1 | 0 | 1.2 (≈ 0.522 µg/mL) | 1 (≈ 0.435 µg/mL) | 2 (≈ 0.87 µg/mL) | 1 (≈ 0.435 µg/mL) | 2 (≈ 0.87 µg/mL) | 7.3 | 4.4 | 4.4
O=C(c1ccccc1)c1ccc(NC(=O)c2cc(Br)ccc2O)cc1 | 1 | 12.7 (≈ 5.03 µg/mL) |  |  |  |  | 1.7 |  | 
O=C(Oc1ccc(Br)cc1C(=O)Nc1ccc(Cl)c(Cl)c1)c1cnc(Cl)cn1 | 11 | 2 (≈ 1 µg/mL) |  |  |  |  | 2.9 |  | 
O=C(Nc1ccc(Cl)c(Cl)c1)c1cc(Cl)ccc1O | 8 | 1.6 (≈ 0.507 µg/mL) |  |  |  |  | 2.3 |  | 
O=C(NCCCl)Oc1ccc(Cl)cc1C(=O)Nc1ccc(Cl)c(Cl)c1 | 0 | 2.4 (≈ 1.01 µg/mL) |  |  |  |  | 1.9 |  | 
NNC(=O)c1ccncc1 [ISONIAZID] | 12 | 7.3 (≈ 1 µg/mL) |  |  |  |  |  |  | 
O=C(NCCCl)Oc1ccc(Br)cc1C(=O)Nc1ccc(C(F)(F)F)cc1 | 9 | 1.1 (≈ 0.512 µg/mL) | 1 (≈ 0.466 µg/mL) | 2 (≈ 0.931 µg/mL) | 1 (≈ 0.466 µg/mL) | 2 (≈ 0.931 µg/mL) | 8.5 | 4.7 | 4.7
CCCNC(=O)Oc1ccc(Cl)cc1C(=O)Nc1ccc(Cl)c(Cl)c1 | 2 | 1.3 (≈ 0.522 µg/mL) | 1 (≈ 0.402 µg/mL) | 1 (≈ 0.402 µg/mL) | 1 (≈ 0.402 µg/mL) | 1 (≈ 0.402 µg/mL) | 5.4 | 7 | 7
O=C(Oc1ccc(Cl)cc1C(=O)Nc1ccc(C(F)(F)F)cc1)c1cnccn1 |  |  |  | 0.5 (≈ 0.211 µg/mL) |  | 1 (≈ 0.422 µg/mL) |  |  | 
O=C(Oc1ccc(Cl)cc1C(=O)Nc1ccc(Cl)c(Cl)c1)c1cnc(Cl)cn1 | 0 | 4.4 (≈ 2.01 µg/mL) | 1 (≈ 0.457 µg/mL) | 2 (≈ 0.914 µg/mL) | 1 (≈ 0.457 µg/mL) | 2 (≈ 0.914 µg/mL) | 2.3 | 5.1 | 5.1
O=C(NCCCCl)Oc1ccc(Cl)cc1C(=O)Nc1ccc(C(=O)c2ccccc2)cc1 | 0 | 21.3 (≈ 10 µg/mL) |  |  |  |  | 0.8 |  | 
O=C(c1ccccc1)c1ccc(NC(=O)c2cc(Cl)ccc2O)cc1 | 50 | 14.2 (≈ 5 µg/mL) |  |  |  |  | 3.4 |  | 
O=C(Nc1ccc(C(F)(F)F)cc1)c1cc(Br)ccc1O | 0 | 2.8 (≈ 1.01 µg/mL) |  |  |  |  | 2.7 |  | 
O=C(O)c1cnc(Cl)cn1 |  | > 633 |  |  |  |  |  |  | 
O=C(NCCCCl)Oc1ccc(Br)cc1C(=O)Nc1ccc(C(F)(F)F)cc1 | 0 | 1 (≈ 0.48 µg/mL) | 1 (≈ 0.48 µg/mL) | 2 (≈ 0.959 µg/mL) | 1 (≈ 0.48 µg/mL) | 2 (≈ 0.959 µg/mL) | 5.7 | 2.9 | 2.9
O=C(NCCCl)Oc1ccc(Br)cc1C(=O)Nc1ccc(Cl)c(Cl)c1 | 0 | 2.2 (≈ 1.03 µg/mL) | 1 (≈ 0.467 µg/mL) | 2 (≈ 0.933 µg/mL) | 1 (≈ 0.467 µg/mL) | 2 (≈ 0.933 µg/mL) | 3.1 | 3.5 | 3.5
O=C(NCCCCl)Oc1ccc(Cl)cc1C(=O)Nc1ccc(Cl)c(Cl)c1 | 1 | 1.2 (≈ 0.523 µg/mL) |  |  |  |  | 2.1 |  | 
CCCNC(=O)Oc1ccc(Cl)cc1C(=O)Nc1ccc(C(=O)c2ccccc2)cc1 | 6 | 11.5 (≈ 5.02 µg/mL) |  |  |  |  | 1.6 |  | 
O=C(NCCCl)Oc1ccc(Cl)cc1C(=O)Nc1ccc(C(=O)c2ccccc2)cc1 | 21 | 10.9 (≈ 4.98 µg/mL) |  |  |  |  | 3.5 |  | 
O=C(NCCCl)Oc1ccc(Br)cc1C(=O)Nc1ccc(C(=O)c2ccccc2)cc1 | 0 | 20 (≈ 10 µg/mL) |  |  |  |  | 1.2 |  | 
